From ChEMBL document CHEMBL4808210, “Mapping Chromone-3-Phenylcarboxamide Pharmacophore: Quid Est Veritas?” (J Med Chem, 2021)

Columns and labels:
MAO-A = target: T1, MAO-A (Homo sapiens, UniProt P21397); assay: Inhibition of recombinant human MAO-A expressed in baculovirus infected BTI-TN- 5B1-4 insect cells at 10 uM using kynuramine as substrate preincubated for 10 mins in presence of substrate followed by enzyme addition and measured every minute for 30 mins by spectrophotometry analysis relative to control; details: probe kynuramine, time 40 min
T1 sequence (P21397 whole entry): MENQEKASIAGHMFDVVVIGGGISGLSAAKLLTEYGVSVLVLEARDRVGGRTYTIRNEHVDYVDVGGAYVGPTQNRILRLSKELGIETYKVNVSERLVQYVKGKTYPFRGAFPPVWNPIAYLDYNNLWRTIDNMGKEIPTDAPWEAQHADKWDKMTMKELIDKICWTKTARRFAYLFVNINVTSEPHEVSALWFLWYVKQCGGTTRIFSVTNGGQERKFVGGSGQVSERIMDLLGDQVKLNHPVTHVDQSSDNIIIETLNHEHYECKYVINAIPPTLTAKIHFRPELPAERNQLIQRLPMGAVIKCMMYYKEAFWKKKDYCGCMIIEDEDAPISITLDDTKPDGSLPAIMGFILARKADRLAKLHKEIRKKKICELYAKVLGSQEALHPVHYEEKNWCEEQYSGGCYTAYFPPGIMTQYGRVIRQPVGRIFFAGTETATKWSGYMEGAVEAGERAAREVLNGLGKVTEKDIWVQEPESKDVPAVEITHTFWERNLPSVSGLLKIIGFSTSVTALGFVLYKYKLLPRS
How it was run: (§1)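 Recombinant hMAO-A and hMAO-B were assayed with kynuramine as substrate. Percent inhibition was taken at 10 μM, the highest concentration tested. Where the hMAO-A IC₅₀ was not reached, it was taken as 10 μM.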

[1] = target: T2, Amine oxidase [flavin-containing] B (Homo sapiens, UniProt P27338); assay: Time dependent inhibition of recombinant human MAO-B expressed in baculovirus infected BTI-TN- 5B1-4 insect cells assessed as increase in enzyme activity at IC80 measured after 120 mins; details: bti-tn-5b1-4, 2 h
T2 sequence (P27338 whole entry): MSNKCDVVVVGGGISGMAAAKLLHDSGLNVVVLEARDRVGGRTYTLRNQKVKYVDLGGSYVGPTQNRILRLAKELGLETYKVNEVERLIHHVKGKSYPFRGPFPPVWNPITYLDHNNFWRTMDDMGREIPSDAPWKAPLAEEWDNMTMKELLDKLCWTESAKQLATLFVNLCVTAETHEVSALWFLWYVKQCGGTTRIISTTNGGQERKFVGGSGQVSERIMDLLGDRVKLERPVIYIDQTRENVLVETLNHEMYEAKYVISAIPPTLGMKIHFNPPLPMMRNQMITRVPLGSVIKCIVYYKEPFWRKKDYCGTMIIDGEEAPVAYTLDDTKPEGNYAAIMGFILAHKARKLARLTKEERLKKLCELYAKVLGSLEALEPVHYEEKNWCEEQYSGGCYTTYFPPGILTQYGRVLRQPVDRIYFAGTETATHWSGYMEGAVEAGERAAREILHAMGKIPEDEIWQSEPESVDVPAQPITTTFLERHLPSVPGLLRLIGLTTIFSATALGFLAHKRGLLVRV

hERG = hERG (Homo sapiens, UniProt Q12809); assay: Inhibition of human ERG at 10 uM incubated for 2 hrs by fluorescence polarization assay relative to control
hERG, sequence (Q12809 whole entry): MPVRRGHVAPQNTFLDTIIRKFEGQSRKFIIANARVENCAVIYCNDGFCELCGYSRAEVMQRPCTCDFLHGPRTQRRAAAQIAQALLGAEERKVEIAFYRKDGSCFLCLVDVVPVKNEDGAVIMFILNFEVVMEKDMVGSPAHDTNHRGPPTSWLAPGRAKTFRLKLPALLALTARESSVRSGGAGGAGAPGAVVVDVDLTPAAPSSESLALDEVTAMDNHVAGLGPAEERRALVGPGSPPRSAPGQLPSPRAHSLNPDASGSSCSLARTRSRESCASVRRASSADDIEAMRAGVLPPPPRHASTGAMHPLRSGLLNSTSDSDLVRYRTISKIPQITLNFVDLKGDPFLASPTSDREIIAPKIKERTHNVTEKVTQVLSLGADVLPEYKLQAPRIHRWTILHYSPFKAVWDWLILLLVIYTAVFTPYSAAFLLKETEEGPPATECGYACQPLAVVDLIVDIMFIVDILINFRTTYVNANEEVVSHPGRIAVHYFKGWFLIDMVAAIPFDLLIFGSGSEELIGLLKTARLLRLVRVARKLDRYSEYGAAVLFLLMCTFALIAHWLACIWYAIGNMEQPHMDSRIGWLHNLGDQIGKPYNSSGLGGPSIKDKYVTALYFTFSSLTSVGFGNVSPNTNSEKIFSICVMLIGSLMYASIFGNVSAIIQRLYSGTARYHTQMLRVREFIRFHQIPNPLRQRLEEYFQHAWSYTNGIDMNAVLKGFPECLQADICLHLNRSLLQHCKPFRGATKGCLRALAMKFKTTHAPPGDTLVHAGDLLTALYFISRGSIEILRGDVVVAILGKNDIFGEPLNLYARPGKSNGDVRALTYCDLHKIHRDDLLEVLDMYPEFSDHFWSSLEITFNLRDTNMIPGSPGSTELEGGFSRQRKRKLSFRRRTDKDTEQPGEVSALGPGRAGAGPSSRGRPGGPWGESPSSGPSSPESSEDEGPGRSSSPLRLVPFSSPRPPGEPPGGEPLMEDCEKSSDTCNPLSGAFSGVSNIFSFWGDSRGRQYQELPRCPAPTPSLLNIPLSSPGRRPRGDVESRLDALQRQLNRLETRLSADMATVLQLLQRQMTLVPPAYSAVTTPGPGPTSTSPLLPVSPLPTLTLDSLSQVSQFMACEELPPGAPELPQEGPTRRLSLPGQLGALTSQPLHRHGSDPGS
How it was run: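 hERG binding was measured by fluorescence polarization, using a homogenized membrane preparation containing hERG plus a fluorescent tracer. A drop in FP signal from tracer displacement was read as inhibition. Compounds were tested at 10 μM.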

SH-SY5Y [2] = assay: Protection against iron(III)-induced damage in human SH-SY5Y cells assessed as increase in lysosomal activity at 10 uM pretreated for 30 mins followed by iron(III) treatment after 24 hrs by NR uptake assay relative to control; format: functional; details: time 24.5 hrs
How it was run: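 Differentiated SH-SY5Y cells were pretreated with compounds at 1 or 10 μM for 30 min, then exposed to iron(III) at 1000 or 1500 μM for 24 h. Viability was read by neutral red uptake. Mean ± SD of three independent experiments, two-way ANOVA.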

Caco-2 = assay: Cytotoxicity against human Caco-2 cells assessed as effect on cell viability at 1 to 10 uM measured after 24 hrs by MTT assay; format: cell-based; details: caco-2, 24 h, dose 1-10 µM
How it was run: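 Caco-2 cells, and SH-SY5Y cells first differentiated toward a dopaminergic-like phenotype, were treated for 24 h with compounds at 1 and 10 μM. Metabolic activity was read as MTT reduction to formazan, relative to untreated cells. Mean ± SEM of at least three independent experiments, each in triplicate.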

HEK293 [3] = assay: Cytotoxicity against HEK293 cells at 10 uM incubated for 24 to 48 hrs by Celltiter-Glo assay relative to control; format: cell-based; details: human, hek293, 10 µM, time 24-48 hrs
How it was run: (§2)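 Cells (HEK-293, HUVEC, MCF-7) exposed to test compounds at 10 μM for 24 h; cytotoxicity read in triplicate with a luminescence kit measuring intracellular ATP levels.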

[4] = target: T2, Amine oxidase [flavin-containing] B; assay: Mixed-type inhibition of recombinant human MAO-B expressed in baculovirus infected BTI-TN- 5B1-4 insect cells at 1 to 5 nM using varying levels of kynuramine as substrate by Lineweaver-Burk plot analysis; details: dose 1-5 nM
How it was run: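 Initial rates of hMAO-B activity were measured at six kynuramine concentrations (10−100 μM), without inhibitor and at three inhibitor concentrations. Kinetic parameters were read from a double-reciprocal Lineweaver−Burk plot. An Ackermann−Potter plot of total enzyme concentration was also constructed.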

HEK293 [5] = assay: Cytotoxicity against HEK293 cells incubated for 24 to 48 hrs by Celltiter-Glo assay; format: cell-based, Homo sapiens
[6] = target: T2, Amine oxidase [flavin-containing] B; assay: Inhibition of recombinant human MAO-B expressed in baculovirus infected BTI-TN- 5B1-4 insect cells using kynuramine as substrate preincubated for 10 mins in presence of substrate followed by enzyme addition and measured every minute for 30 mins by spectrophotometry analysis; format: cell-based
SH-SY5Y [7] = assay: Cytotoxicity against human SH-SY5Y cells assessed as effect on NR uptake at 1 to 10 uM measured after 24 hrs by neutral red uptake assay; format: cell-based; details: dose 1-10 µM
How it was run: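 Differentiated SH-SY5Y cells were exposed to compounds at 1 and 10 μM for 24 h. Lysosomal activity was read as neutral red dye uptake and compared with untreated cells. Mean ± SEM of at least three independent experiments run in triplicate.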

HUVEC [8] = assay: Cytotoxicity against HUVEC cells incubated for 24 to 48 hrs by Celltiter-Glo assay; format: cell-based, Homo sapiens; details: huvec
MCF7 [9] = assay: Cytotoxicity against human MCF7 cells at 10 uM incubated for 24 to 48 hrs by Celltiter-Glo assay relative to control; format: cell-based; details: mcf7, 10 µM, time 24-48 hrs; how it was run: as §2
HUVEC [10] = assay: Cytotoxicity against HUVEC cells at 10 uM incubated for 24 to 48 hrs by Celltiter-Glo assay relative to control; format: cell-based; details: human, time 24-48 hrs; how it was run: as §2
MCF7 [11] = assay: Cytotoxicity against human MCF7 cells incubated for 24 to 48 hrs by Celltiter-Glo assay; format: cell-based
Homo sapiens = species on record: Homo sapiens; assay: Selectivity index, ratio of IC50 for recombinant human MAO-A expressed in baculovirus infected BTI-TN- 5B1-4 insect cells to IC50 for recombinant human MAO-B expressed in baculovirus infected BTI-TN- 5B1-4 insect cells using kynuramine as substrate preincubated for 10 mins in presence of substrate followed by enzyme addition and measured every minute for 30 mins by spectrophotometry analysis; how it was run: as §1
[12] = target: ATP-dependent translocase ABCB1 (Homo sapiens, UniProt P08183); assay: Modulation of P-gp-mediated Rhodamine-123 efflux in human Caco-2 cells assessed as Rhodamine-123 accumulation at 10 uM pretreated for 30 mins in presence or absence of Zos followed by Rho-123 addition and measured after 90 mins by fluorescence spectroscopy; format: cell-based; details: caco-2, 2 h, time 120 min
ATP-dependent translocase ABCB1, sequence (P08183 whole entry): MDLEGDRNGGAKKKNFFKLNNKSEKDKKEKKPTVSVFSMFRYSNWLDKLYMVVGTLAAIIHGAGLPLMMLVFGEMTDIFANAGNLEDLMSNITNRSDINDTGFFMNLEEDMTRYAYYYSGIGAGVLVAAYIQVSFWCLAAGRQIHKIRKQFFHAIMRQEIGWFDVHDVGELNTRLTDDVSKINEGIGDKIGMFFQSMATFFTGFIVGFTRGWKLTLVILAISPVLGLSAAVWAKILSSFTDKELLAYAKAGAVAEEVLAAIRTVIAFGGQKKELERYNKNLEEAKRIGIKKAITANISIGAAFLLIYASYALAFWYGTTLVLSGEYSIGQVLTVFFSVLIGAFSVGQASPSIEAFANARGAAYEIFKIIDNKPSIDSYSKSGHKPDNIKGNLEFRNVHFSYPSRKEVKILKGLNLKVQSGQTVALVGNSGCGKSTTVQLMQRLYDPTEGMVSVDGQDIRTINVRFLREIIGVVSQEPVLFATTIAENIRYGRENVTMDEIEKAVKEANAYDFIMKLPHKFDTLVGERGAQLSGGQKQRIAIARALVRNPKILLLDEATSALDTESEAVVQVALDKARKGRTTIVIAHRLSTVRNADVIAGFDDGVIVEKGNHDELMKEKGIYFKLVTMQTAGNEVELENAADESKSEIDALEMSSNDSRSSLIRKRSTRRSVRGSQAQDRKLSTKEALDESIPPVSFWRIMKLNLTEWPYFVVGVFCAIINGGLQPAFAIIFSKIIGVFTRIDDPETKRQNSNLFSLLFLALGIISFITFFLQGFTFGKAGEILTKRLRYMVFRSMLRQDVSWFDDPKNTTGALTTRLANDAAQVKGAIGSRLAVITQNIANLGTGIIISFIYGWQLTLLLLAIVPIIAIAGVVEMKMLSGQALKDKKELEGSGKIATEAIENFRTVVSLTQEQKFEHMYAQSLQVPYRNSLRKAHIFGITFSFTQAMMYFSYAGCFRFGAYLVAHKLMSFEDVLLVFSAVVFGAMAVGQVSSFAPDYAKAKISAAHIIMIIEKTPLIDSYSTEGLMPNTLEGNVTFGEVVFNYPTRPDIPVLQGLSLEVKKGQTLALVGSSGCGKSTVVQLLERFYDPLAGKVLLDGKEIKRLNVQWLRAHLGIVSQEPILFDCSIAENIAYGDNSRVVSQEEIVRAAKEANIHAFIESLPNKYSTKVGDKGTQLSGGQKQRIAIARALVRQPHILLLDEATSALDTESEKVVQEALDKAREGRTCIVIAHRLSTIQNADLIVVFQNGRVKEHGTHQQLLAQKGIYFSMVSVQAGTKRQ
How it was run: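 Caco-2 cells were exposed to compounds at 10 μM during incubation with the P-gp substrate rhodamine 123 (5 μM). Zosuquidar served as the specific P-gp inhibitor. Cellular rhodamine 123 was read by fluorescence spectroscopy. Mean ± SEM of at least three independent experiments in triplicate.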

inhibition at 0.5 h, 10 µM (MAO-A): 0.7%
TDI [1]: Active
inhibition (INH) [4]: Active
IC50 [6]: 1.52 nM
Activity [12]: Not Active
Compound: O=C(Nc1cccc(Cl)c1)c1csc2ccccc2c1=O
inhibition at 2 h, 10 µM (hERG): < 10%
Activity (SH-SY5Y [2]): 63%
Activity (Caco-2): Non-Toxic
Activity (HEK293 [3]): < 10%
IC50 (HEK293 [5]): Not Active
Activity (SH-SY5Y [7]): Non-Toxic
IC50 (HUVEC [8]): Not Active
Activity (MCF7 [9]): < 10%
Activity (HUVEC [10]): < 10%
IC50 (MCF7 [11]): Not Active
Ratio IC50 (Homo sapiens): > 6570
